{"source": "ChEMBL document CHEMBL2390917", "about": "“Synthesis and biological evaluation of 2-(5-methyl-4-phenyl-2-oxopyrrolidin-1-yl)-acetamide stereoisomers as novel positive allosteric modulators of sigma-1 receptor” (Bioorg Med Chem, 2013)", "key": {"[1]": {"target": "Sigma non-opioid intracellular receptor 1 (Rattus norvegicus) (UniProt Q9R0C9)", "sequence (Q9R0C9 whole entry)": "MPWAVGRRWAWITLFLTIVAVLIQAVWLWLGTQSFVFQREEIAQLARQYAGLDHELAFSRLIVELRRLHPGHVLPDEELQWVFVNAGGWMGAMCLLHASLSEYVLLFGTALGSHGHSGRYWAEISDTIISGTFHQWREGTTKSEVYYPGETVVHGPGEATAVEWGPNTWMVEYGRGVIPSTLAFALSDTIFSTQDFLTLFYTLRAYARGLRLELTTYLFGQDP", "experiment": "Positive allosteric modulation of Wistar rat sigma 1 receptor assessed as potentiation of PB-28 effect on electrically-stimulated vas deferens contraction at 10 uM preincubated for 10 mins followed by PB-28 addition"}, "[2]": {"target": "Sigma non-opioid intracellular receptor 1 (Homo sapiens, UniProt Q99720)", "sequence (Q99720 whole entry)": "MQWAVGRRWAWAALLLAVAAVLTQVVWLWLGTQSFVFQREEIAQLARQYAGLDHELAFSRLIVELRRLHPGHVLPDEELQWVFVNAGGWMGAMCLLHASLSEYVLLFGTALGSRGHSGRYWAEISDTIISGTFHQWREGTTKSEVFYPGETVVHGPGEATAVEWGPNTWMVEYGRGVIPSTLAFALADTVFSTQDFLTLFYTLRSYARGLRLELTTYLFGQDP", "experiment": "Modulation of sigma 1 receptor (unknown origin) by radioligand displacement assay relative to control"}, "Homo sapiens [3]": {"organism": "Homo sapiens", "experiment": "Binding affinity to GABA receptor (unknown origin) at 10 uM by radioligand displacement assay relative to control"}, "Mus musculus [4]": {"tested_on": "Mus musculus", "experiment": "Toxicity in ICR mouse assessed as effect on locomotor activity measured moved distance per 4 mins at 100 mg/kg, ip after 60 mins by open field test (reference value: 623 136 cm)", "format": "organism-based", "set-up": "dose 100 mg/kg, route intraperitoneal", "settings": "in vivo"}, "Mus musculus [5]": {"tested_on": "Mus musculus", "experiment": "Toxicity in ICR mouse assessed as effect on locomotor activity measured moved distance per 4 mins at 10 mg/kg, ip after 180 mins by open field test (reference value: 436 125 cm)", "format": "organism-based", "set-up": "dose 10 mg/kg, route intraperitoneal", "settings": "in vivo"}, "[6]": {"target": "Galanin receptor type 1 (Homo sapiens) (UniProt P47211)", "experiment": "Binding affinity to human GAL1 receptor at 10 uM by radioligand displacement assay relative to control"}, "[7]": {"target": "Adrenergic receptor alpha-1 (Homo sapiens) (UniProt P35348+P25100+P35368)", "experiment": "Binding affinity to adrenergic alpha1 receptor (unknown origin) at 10 uM by radioligand displacement assay relative to control"}, "[8]": {"target": "Nociceptin receptor (Homo sapiens) (UniProt P41146)", "sequence (P41146 whole entry)": "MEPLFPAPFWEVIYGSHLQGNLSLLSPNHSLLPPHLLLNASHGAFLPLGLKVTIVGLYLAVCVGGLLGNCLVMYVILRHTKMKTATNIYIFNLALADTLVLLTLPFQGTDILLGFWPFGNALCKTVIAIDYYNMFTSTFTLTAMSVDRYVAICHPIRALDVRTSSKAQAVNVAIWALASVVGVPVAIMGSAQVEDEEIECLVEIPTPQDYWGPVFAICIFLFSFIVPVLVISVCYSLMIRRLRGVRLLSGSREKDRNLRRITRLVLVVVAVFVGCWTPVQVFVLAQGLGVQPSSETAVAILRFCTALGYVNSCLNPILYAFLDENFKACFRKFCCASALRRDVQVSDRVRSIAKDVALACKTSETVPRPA", "experiment": "Binding affinity to ORL1 receptor (unknown origin) at 10 uM by radioligand displacement assay relative to control"}, "Homo sapiens [9]": {"organism": "Homo sapiens", "experiment": "Binding affinity to L-type calcium channel verapamil binding site (unknown origin) at 10 uM by radioligand displacement assay relative to control"}, "[10]": {"target": "Neuromedin-K receptor (Homo sapiens) (UniProt P29371)", "sequence (P29371 whole entry)": "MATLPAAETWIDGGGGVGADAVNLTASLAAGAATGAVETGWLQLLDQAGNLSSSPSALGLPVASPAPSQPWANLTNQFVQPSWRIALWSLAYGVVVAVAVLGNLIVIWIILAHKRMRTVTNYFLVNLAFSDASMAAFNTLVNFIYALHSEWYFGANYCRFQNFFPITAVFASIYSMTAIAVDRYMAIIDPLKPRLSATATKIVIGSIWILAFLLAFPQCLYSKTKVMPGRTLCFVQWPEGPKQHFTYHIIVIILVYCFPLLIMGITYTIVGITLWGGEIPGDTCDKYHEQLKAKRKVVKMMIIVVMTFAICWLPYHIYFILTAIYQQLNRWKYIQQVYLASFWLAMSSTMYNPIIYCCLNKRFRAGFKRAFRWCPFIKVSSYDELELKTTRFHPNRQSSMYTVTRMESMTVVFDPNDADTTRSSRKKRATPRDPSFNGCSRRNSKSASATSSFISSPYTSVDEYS", "experiment": "Binding affinity to human NK3 receptor at 10 uM by radioligand displacement assay relative to control"}, "Mus musculus [11]": {"tested_on": "Mus musculus", "experiment": "Toxicity in ICR mouse assessed as effect on locomotor activity measured moved distance per 4 mins at 1 mg/kg, ip after 240 mins by open field test (reference value: 398 70 cm)", "format": "organism-based", "set-up": "dose 1 mg/kg, route intraperitoneal", "settings": "in vivo"}, "[12]": {"target": "D(1B) dopamine receptor (Homo sapiens) (UniProt P21918)", "sequence (P21918 whole entry)": "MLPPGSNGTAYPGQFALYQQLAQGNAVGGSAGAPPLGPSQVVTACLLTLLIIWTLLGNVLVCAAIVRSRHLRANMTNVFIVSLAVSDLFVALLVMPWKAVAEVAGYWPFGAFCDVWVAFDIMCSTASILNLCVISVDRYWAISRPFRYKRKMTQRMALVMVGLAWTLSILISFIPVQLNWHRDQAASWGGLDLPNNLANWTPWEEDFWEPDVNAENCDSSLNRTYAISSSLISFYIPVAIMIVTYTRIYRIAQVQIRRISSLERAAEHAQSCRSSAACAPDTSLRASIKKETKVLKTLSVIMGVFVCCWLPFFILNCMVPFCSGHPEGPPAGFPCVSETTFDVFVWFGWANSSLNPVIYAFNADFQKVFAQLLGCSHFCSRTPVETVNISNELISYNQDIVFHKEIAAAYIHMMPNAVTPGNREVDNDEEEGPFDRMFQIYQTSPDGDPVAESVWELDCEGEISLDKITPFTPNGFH", "experiment": "Binding affinity to human dopamine D5 receptor at 10 uM by radioligand displacement assay relative to control"}, "[13]": {"target": "Sodium-dependent dopamine transporter (Homo sapiens) (UniProt Q01959)", "sequence (Q01959 whole entry)": "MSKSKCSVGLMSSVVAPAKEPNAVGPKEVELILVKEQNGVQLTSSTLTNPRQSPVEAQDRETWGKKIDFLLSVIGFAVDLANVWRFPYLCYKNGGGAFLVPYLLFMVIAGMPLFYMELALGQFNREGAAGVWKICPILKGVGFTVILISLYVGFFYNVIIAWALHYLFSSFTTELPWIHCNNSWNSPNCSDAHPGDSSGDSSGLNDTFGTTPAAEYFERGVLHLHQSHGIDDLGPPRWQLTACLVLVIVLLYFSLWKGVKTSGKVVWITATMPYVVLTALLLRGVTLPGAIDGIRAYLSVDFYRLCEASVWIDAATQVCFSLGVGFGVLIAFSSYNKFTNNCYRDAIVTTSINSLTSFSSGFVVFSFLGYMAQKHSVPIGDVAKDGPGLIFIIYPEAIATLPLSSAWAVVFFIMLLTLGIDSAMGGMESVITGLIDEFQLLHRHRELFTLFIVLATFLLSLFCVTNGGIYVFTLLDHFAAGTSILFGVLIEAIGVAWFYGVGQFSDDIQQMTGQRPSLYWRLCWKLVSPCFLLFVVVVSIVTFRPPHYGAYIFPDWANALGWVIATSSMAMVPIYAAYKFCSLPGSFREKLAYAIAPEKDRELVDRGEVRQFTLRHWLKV", "experiment": "Binding affinity to human dopamine transporter at 10 uM by radioligand displacement assay relative to control"}, "[14]": {"target": "5-hydroxytryptamine receptor 1B (Homo sapiens) (UniProt P28222)", "sequence (P28222 whole entry)": "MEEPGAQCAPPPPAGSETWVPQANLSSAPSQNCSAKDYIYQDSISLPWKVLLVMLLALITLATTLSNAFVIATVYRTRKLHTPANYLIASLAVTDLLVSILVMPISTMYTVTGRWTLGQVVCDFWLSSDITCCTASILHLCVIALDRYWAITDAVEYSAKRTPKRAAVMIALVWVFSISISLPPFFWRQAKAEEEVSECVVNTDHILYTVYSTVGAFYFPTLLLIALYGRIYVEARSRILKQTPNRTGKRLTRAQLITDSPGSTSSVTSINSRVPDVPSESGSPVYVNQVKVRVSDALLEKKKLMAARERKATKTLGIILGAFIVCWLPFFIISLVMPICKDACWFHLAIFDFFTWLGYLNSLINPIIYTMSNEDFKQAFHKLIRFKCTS", "experiment": "Binding affinity to 5-HT1B receptor (unknown origin) at 10 uM by radioligand displacement assay relative to control"}, "Mus musculus [15]": {"tested_on": "Mus musculus", "experiment": "Antiamnesic activity in ICR mouse scopolamine-induced memory impairment model assessed as increase in retention latency at 5 mg/kg, ip administered 60 mins prior to scopolamine challenge measured after 40 mins by passive avoidance test in presence of sigma-1 receptor anatagonist NE-100", "format": "functional, organism-based", "set-up": "dose 5 mg/kg"}, "Mus musculus [16]": {"tested_on": "Mus musculus", "experiment": "Cognitive enhancing effect in ICR mouse assessed as increase in retention latency at 1 mg/kg, ip administered 60 mins prior to testing measured after 24 hrs by passive avoidance test relative to control", "format": "functional", "settings": "route intraperitoneal"}, "[17]": {"target": "D(4) dopamine receptor (Homo sapiens) (UniProt P21917)", "sequence (P21917 whole entry)": "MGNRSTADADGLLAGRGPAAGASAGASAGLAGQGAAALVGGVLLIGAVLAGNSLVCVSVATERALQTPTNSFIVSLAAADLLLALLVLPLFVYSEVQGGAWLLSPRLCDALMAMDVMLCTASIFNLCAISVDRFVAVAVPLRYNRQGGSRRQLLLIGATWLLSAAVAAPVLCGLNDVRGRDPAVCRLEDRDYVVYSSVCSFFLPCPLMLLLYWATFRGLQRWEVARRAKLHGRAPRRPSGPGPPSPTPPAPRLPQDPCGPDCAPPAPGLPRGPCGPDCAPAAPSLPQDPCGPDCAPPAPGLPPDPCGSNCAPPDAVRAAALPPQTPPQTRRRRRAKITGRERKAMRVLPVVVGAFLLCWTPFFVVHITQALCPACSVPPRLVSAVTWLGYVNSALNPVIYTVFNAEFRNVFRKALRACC", "experiment": "Binding affinity to human dopamine D4.4 receptor at 10 uM by radioligand displacement assay relative to control"}, "[18]": {"target": "Histamine H1 receptor (Homo sapiens) (UniProt P35367)", "sequence (P35367 whole entry)": "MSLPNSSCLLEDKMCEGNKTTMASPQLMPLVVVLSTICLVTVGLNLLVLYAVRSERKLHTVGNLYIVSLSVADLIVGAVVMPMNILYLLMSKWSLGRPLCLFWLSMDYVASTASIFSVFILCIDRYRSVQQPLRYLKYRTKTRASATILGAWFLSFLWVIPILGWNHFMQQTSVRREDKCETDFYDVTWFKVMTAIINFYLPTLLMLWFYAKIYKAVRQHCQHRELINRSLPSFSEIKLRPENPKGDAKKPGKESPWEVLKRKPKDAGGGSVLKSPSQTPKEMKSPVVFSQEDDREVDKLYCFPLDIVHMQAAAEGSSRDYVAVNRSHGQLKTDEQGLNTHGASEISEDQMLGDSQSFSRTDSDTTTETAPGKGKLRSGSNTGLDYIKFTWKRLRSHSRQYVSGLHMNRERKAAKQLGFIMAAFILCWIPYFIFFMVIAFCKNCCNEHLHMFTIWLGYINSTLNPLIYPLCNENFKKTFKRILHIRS", "experiment": "Binding affinity to human histamine H1 receptor at 10 uM by radioligand displacement assay relative to control"}, "[19]": {"target": "Substance-K receptor (Homo sapiens) (UniProt P21452)", "sequence (P21452 whole entry)": "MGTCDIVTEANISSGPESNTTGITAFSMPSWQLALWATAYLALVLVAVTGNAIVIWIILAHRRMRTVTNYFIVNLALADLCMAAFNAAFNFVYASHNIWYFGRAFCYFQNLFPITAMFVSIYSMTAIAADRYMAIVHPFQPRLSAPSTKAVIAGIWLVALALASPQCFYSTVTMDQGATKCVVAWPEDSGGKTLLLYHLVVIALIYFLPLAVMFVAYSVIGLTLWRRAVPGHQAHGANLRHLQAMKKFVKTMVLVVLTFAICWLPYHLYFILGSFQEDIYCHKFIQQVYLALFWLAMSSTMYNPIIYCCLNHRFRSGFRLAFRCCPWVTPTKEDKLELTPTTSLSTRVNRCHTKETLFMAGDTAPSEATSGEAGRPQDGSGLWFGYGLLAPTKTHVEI", "experiment": "Binding affinity to human NK2 receptor at 10 uM by radioligand displacement assay relative to control"}, "Mus musculus [20]": {"tested_on": "Mus musculus", "experiment": "Antiamnesic activity in ICR mouse scopolamine-induced memory impairment model assessed as increase in retention latency at 5 mg/kg, ip administered 60 mins prior to scopolamine challenge measured after 40 mins by passive avoidance test relative to scopolamine-treated control", "format": "functional", "settings": "route intraperitoneal"}, "[21]": {"target": "Sigma non-opioid intracellular receptor 1 (Rattus norvegicus) (UniProt Q9R0C9)", "experiment": "Positive allosteric modulation of Wistar rat sigma 1 receptor assessed as potentiation of PRE-084 effect on electrically-stimulated vas deferens contraction at 10 uM preincubated for 10 mins followed by PRE-084 addition", "method_in_brief": "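Isolated rat vas deferens, proximal ~15 mm segments, in K-H buffer at 32 °C gassed […], with 1.0 g passive tension and a 60 min adaptation. Field-stimulated at 0.1 Hz, 1 ms, 50 V. Cumulative PRE-084 (1–100 µM) was given, then washout and a 30 min rest. Test compound 10 µM was added for 10 min before cumulative PRE-084. Response is % increase over baseline amplitude; n=6, mean ± SEM, paired t-test.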"}, "[22]": {"target": "Delta-type opioid receptor (Homo sapiens) (UniProt P41143)", "sequence (P41143 whole entry)": "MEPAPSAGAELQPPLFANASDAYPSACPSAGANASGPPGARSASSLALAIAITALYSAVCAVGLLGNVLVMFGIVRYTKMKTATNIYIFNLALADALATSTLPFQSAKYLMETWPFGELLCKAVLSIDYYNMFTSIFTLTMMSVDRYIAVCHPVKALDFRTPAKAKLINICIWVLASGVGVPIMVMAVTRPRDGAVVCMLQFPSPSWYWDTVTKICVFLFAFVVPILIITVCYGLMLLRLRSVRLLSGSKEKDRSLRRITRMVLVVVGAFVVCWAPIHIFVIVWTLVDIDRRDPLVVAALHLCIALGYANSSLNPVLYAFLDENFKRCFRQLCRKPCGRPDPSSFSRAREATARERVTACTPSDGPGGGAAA", "experiment": "Binding affinity to delta opioid receptor (unknown origin) at 10 uM by radioligand displacement assay relative to control"}, "Homo sapiens [23]": {"organism": "Homo sapiens", "experiment": "Binding affinity to PCP receptor (unknown origin) at 10 uM by radioligand displacement assay relative to control"}, "Mus musculus [24]": {"tested_on": "Mus musculus", "experiment": "Toxicity in ip dosed ICR mouse assessed as effect on motor strength measured within 5 secs by traction test", "format": "organism-based", "settings": "in vivo, 5 s"}, "[25]": {"target": "Calcitonin gene-related peptide type 1 receptor (Homo sapiens) (UniProt Q16602)", "sequence (Q16602 whole entry)": "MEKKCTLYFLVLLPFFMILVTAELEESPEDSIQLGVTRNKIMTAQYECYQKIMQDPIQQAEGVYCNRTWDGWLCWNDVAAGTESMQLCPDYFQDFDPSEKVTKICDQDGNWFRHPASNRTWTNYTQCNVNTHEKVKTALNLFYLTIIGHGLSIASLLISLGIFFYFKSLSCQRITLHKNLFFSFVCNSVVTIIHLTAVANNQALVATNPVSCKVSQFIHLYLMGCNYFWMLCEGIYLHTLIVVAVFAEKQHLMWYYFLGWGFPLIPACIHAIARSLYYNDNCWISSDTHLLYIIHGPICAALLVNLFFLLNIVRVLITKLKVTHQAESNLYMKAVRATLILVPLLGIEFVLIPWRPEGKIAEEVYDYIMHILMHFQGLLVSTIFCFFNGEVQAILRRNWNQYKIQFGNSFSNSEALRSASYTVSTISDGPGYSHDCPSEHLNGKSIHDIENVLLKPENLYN", "experiment": "Binding affinity to human CGRP receptor at 10 uM by radioligand displacement assay relative to control"}}, "note": "The source made the active and inactive calls. The calls are words filed in the database; no cut-off is given here."}
{"smiles": "C[C@H]1[C@@H](c2ccccc2)CC(=O)N1CC(N)=O", "values": [{"measurement": "Activity", "setting": "[1]", "result": "inactive"}, {"measurement": "Activity", "setting": "[2]", "result": "> 20", "unit": "%"}, {"measurement": "inhibition", "setting": "Homo sapiens [3]", "result": 13, "unit": "%"}, {"measurement": "Activity", "setting": "Mus musculus [4]", "result": 648, "unit": "cm"}, {"measurement": "Activity", "setting": "Mus musculus [5]", "result": 406, "unit": "cm"}, {"measurement": "inhibition", "setting": "[6]", "result": -2, "unit": "%"}, {"measurement": "inhibition", "setting": "[7]", "result": -5, "unit": "%"}, {"measurement": "inhibition", "setting": "[8]", "result": 4, "unit": "%"}, {"measurement": "inhibition", "setting": "Homo sapiens [9]", "result": -1, "unit": "%"}, {"measurement": "inhibition", "setting": "[10]", "result": -7, "unit": "%"}, {"measurement": "Activity", "setting": "Mus musculus [11]", "result": 626, "unit": "cm"}, {"measurement": "inhibition", "setting": "[12]", "result": -3, "unit": "%"}, {"measurement": "inhibition", "setting": "[13]", "result": 4, "unit": "%"}, {"measurement": "inhibition", "setting": "[14]", "result": 0, "unit": "%"}, {"measurement": "Activity", "setting": "Mus musculus [15]", "result": "inactive"}, {"measurement": "Activity", "setting": "Mus musculus [16]", "result": 194, "unit": "%"}, {"measurement": "inhibition", "setting": "[17]", "result": -3, "unit": "%"}, {"measurement": "inhibition", "setting": "[18]", "result": -7, "unit": "%"}, {"measurement": "inhibition", "setting": "[19]", "result": -3, "unit": "%"}, {"measurement": "Activity", "setting": "Mus musculus [20]", "result": 237, "unit": "%"}, {"measurement": "Activity", "setting": "[21]", "result": "Active"}, {"measurement": "inhibition", "setting": "[22]", "result": -4, "unit": "%"}, {"measurement": "inhibition", "setting": "Homo sapiens [23]", "result": 6, "unit": "%"}, {"measurement": "ED50", "setting": "Mus musculus [24]", "result": 595, "unit": "mg/kg"}, {"measurement": "inhibition", "setting": "[25]", "result": 1, "unit": "%"}]}
